ChEMBL document CHEMBL4190276, “Design, synthesis and evaluation of coumarin-pargyline hybrids as novel dual inhibitors of monoamine oxidases and amyloid-β aggregation for the treatment of Alzheimer's disease” (Eur J Med Chem, 2017)

Legend:
[1] = molecular target: T1, Amine oxidase [flavin-containing] A (Homo sapiens, UniProt P21397); test: Inhibition of recombinant human MAO-A using p-tyramine as substrate preincubated for 15 mins followed by substrate addition measured after 20 mins by amplex red reagent based fluorescence assay
T1 sequence (P21397 whole entry): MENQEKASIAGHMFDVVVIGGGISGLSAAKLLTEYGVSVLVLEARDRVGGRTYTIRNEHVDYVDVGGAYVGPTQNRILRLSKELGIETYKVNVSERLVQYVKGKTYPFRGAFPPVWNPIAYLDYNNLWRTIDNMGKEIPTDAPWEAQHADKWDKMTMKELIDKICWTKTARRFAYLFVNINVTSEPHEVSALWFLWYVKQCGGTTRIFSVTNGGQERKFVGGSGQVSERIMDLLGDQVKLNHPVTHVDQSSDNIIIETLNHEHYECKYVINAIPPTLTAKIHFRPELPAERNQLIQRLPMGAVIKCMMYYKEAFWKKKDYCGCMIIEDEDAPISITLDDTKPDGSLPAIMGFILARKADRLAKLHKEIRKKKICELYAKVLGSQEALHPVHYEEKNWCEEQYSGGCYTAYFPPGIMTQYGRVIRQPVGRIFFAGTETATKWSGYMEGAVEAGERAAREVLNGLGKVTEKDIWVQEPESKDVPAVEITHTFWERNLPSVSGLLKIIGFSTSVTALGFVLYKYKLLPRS

[2] = molecular target: T2, Amine oxidase [flavin-containing] B (Homo sapiens, UniProt P27338); test: Inhibition of recombinant human MAO-B using p-tyramine as substrate preincubated for 15 mins followed by substrate addition measured after 20 mins by amplex red reagent based fluorescence assay
T2 sequence (P27338 whole entry): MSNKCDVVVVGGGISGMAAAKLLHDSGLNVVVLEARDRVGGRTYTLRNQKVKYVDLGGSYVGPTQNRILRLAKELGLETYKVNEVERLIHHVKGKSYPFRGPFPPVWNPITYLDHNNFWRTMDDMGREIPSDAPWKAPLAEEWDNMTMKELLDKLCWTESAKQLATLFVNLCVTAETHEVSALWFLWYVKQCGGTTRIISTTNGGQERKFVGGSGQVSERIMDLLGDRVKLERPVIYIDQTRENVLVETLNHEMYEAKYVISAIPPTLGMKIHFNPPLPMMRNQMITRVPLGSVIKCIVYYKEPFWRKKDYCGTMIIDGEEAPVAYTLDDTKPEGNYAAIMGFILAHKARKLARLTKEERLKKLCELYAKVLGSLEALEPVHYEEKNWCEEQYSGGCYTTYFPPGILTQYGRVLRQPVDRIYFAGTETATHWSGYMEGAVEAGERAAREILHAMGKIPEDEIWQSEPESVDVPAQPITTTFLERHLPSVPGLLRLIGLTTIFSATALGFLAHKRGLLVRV

[3] = species: Homo sapiens; test: Selectivity index, ratio of IC50 for recombinant human MAO-A to IC50 for recombinant human MAO-B
Outline: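 Commercial human MAO-A (1.1 μg protein) and MAO-B (7.5 μg protein) adjusted to equal velocity (165 pmol p-tyramine/min). Compounds from 10 mM DMSO stock diluted in 0.05 M potassium phosphate, pH 7.4. Preincubated with enzyme 15 min at 37 °C in the dark; 200 μM Amplex Red, 2 U/mL HRP, 2 mM p-tyramine added for 20 min at 37 °C.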

[4] = molecular target: Amyloid-beta precursor protein (Homo sapiens) (UniProt P05067); test: Inhibition of self-induced Amyloid beta (1 to 42) (unknown origin) aggregation at 25 uM after 48 hrs by thioflavin T-based fluorometric assay relative to control
Outline: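 Aβ1-42 stock (2000 μM in 1% ammonium hydroxide) diluted in 50 mM phosphate pH 7.4. Peptide (final 25 μM) incubated with or without compound (25 μM) at 37 °C for 48 h. Then diluted in 50 mM glycine-NaOH pH 8.0 containing 5 μM thioflavin T, read after 5 min (ex 446/em 490 nm). Inhibition = (1 − IFi/IFc) × 100 after blank subtraction. Mean ± SD of three independent experiments.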

[5] = Permeability of the compound in PBS/EtOH at […] after 16 hrs by PAMPA; type: ADME; settings: read-out: Peff
[6] = molecular target: T2, Amine oxidase [flavin-containing] B; test: Irreversible inhibition of recombinant human MAO-B at 30 nM using p-tyramine as substrate preincubated for 15 to 60 mins followed by substrate addition and subsequent two-fold enzyme dilution measured after 15 mins by amplex red reagent based fluorescence assay; settings: 0.25 h, 0.03 µM
[7] = system: PC-12; test: Cytotoxicity against rat PC12 cells assessed as reduction in cell viability up to 100 uM after 24 hrs by MTT assay; type: cell-based; settings: pc-12, 24 h
Outline: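 PC12 cells grown at 37 °C, 5% CO2 in DMEM with 10% bovine calf serum and penicillin/streptomycin; seeded 10,000 cells/well, switched to serum-free medium, then exposed to compound (0–100 μM) for 24 h. MTT added for 4 h at 37 °C, formazan dissolved in DMSO, absorbance read at 570 nm (reference 630 nm). Mean ± SD of three independent experiments.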

[8] = system: Mus musculus; test: Acute toxicity in Kunming mouse assessed as mortality at 2.4 mmol/kg, po administered as single dose via gavage measured continuously for first 4 hrs, intermittently for next 24 hrs and occasionally thereafter for 14 days; type: organism-based; settings: in vivo
Outline: (§1)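 Male KM mice (22 days old, 18–20 g), 15 in total, randomly split into 3 groups of 5. Kept on a 12 h light/dark cycle at 20-22 °C and 60-70% humidity, fasted overnight with free water. Single oral dose of 2.4 mmol/kg suspended in 0.5% CMC-Na. Mortality, behaviour, water and food intake, and body weight followed over 14 days.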

[9] = system: Mus musculus; test: Acute toxicity in Kunming mouse assessed as abnormal change in water consumption at 2.4 mmol/kg, po administered as single dose via gavage measured continuously for first 4 hrs, intermittently for next 24 hrs and occasionally thereafter for 14 days; type: organism-based; settings: in vivo; outline: as §1
[10] = system: Mus musculus; test: Acute toxicity in Kunming mouse assessed as abnormal change in food consumption at 2.4 mmol/kg, po administered as single dose via gavage measured continuously for first 4 hrs, intermittently for next 24 hrs and occasionally thereafter for 14 days; type: organism-based; settings: in vivo; outline: as §1
[11] = system: Mus musculus; test: Acute toxicity in Kunming mouse assessed as abnormal change in body weight at 2.4 mmol/kg, po administered as single dose via gavage measured continuously for first 4 hrs, intermittently for next 24 hrs and occasionally thereafter for 14 days; type: organism-based; settings: in vivo; outline: as §1
[12] = system: Mus musculus; test: Cardiotoxicity in Kunming mouse at 2.4 mmol/kg, po administered as single dose via gavage measured continuously for first 4 hrs, intermittently for next 24 hrs and occasionally thereafter for 14 days by […]; type: toxicity, organism-based; settings: in vivo
Outline: (§2)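 Male KM mice (18–20 g) received a single oral 2.4 mmol/kg dose in 0.5% CMC-Na suspension after an overnight fast. All animals were sacrificed on day 14 after dosing, and heart, liver and kidneys were examined macroscopically for damage.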

[13] = system: Mus musculus; test: Hepatotoxicity in Kunming mouse at 2.4 mmol/kg, po administered as single dose via gavage measured continuously for first 4 hrs, intermittently for next 24 hrs and occasionally thereafter for 14 days by […]; type: toxicity, organism-based; settings: in vivo; outline: as §2
[14] = system: Mus musculus; test: Nephrotoxicity in Kunming mouse at 2.4 mmol/kg, po administered as single dose via gavage measured continuously for first 4 hrs, intermittently for next 24 hrs and occasionally thereafter for 14 days […]; type: toxicity, organism-based; settings: in vivo; outline: as §2
[15] = system: Mus musculus; test: Acute toxicity in Kunming mouse assessed as effect on serum AST level at 2.4 mmol/kg, po administered as single dose via gavage measured continuously for first 4 hrs, intermittently for next 24 hrs and occasionally thereafter for 14 days; type: organism-based; settings: in vivo
Outline: (§3)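 Male KM mice (18–20 g), fasted overnight, given one oral 2.4 mmol/kg dose suspended in 0.5% CMC-Na. On day 14, orbital blood was collected before decapitation and serum AST and ALT activities measured against a control group. Mean ± SD of three independent experiments.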

[16] = system: Mus musculus; test: Acute toxicity in Kunming mouse assessed as effect on serum ALT level at 2.4 mmol/kg, po administered as single dose via gavage measured continuously for first 4 hrs, intermittently for next 24 hrs and occasionally thereafter for 14 days; type: organism-based; settings: in vivo; outline: as §3

Amyloid-beta precursor protein (Homo sapiens), sequence (P05067 whole entry): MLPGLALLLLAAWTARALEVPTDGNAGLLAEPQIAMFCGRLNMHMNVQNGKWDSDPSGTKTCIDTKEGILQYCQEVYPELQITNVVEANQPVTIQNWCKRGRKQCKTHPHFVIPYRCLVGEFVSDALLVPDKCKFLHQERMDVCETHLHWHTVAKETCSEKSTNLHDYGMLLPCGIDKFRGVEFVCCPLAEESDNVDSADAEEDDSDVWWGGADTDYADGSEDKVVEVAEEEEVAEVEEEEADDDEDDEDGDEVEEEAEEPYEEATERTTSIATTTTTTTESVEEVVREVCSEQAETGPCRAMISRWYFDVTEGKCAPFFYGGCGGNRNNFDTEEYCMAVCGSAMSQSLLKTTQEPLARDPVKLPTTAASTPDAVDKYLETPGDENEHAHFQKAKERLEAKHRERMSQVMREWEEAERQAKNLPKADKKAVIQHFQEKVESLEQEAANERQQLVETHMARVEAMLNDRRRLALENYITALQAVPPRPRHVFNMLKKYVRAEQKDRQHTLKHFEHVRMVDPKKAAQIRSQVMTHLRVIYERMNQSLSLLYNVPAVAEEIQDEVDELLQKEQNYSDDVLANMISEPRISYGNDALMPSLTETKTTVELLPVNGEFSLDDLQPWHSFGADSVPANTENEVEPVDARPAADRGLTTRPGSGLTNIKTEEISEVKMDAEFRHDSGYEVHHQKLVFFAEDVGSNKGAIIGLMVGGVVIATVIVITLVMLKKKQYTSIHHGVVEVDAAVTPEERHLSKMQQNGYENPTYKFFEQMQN

`C#CCN(CCOc1ccc2ccc(=O)oc2c1)Cc1ccc(OC)cc1` showed an IC50 [1] of 55 µM, an IC50 [2] of 3.51 µM and a Ratio IC50 [3] of 15.7.

`C#CCN(CCCCOc1ccc2ccc(=O)oc2c1)Cc1ccc(C(C)C)cc1` showed an IC50 [1] of 35.4 µM, an IC50 [2] of 3.5 µM and a Ratio IC50 [3] of 10.1.

`C#CCN(C)CCOc1ccc2ccc(=O)oc2c1` showed an IC50 [1] of 69.9 µM, an IC50 [2] of 1.1 µM and a Ratio IC50 [3] of 63.4. The inhibition [4] was 36.4%.

`C#CCN(C)CCCOc1ccc2ccc(=O)oc2c1` gave an IC50 [1] of 36.9 µM, an IC50 [2] of 1.08 µM and a Ratio IC50 [3] of 34. The inhibition [4] was 59.3%.

`C#CCN(CCOc1ccc2ccc(=O)oc2c1)Cc1ccc(C)cc1` showed an IC50 [1] of 56.4 µM, an IC50 [2] of 5.64 µM and a Ratio IC50 [3] of 10.

Molecule `CCn1cc(C(=O)O)c(=O)c2cc(F)c(N3CCNC(C)C3)c(F)c21` (stereo unspecified) [LOMEFLOXACIN] has a Papp at 16 h [5] of 1.05 ×10⁻⁶ cm/s.

`C#CCN(CCCCOc1ccc2ccc(=O)oc2c1)Cc1ccc(C)cc1` gave an IC50 [1] of 94.5 µM, an IC50 [2] of 1.68 µM and a Ratio IC50 [3] of 56.4. The inhibition [4] was 50%.

`C#CCN(CCCOc1ccc2ccc(=O)oc2c1)Cc1ccc(OC)cc1` showed an IC50 [1] of 60 µM, an IC50 [2] of 6.08 µM and a Ratio IC50 [3] of 9.87.

Molecule `C#CCN(CCCCOc1ccc2ccc(=O)oc2c1)Cc1ccccc1` has an IC50 [1] of 89.3 µM, an IC50 [2] of 0.978 µM and a Ratio IC50 [3] of 91.4.

Molecule `C#CCN(CCCOc1ccc2ccc(=O)oc2c1)Cc1ccc(C)cc1` has an IC50 [1] of 116 µM, an IC50 [2] of 7.38 µM and a Ratio IC50 [3] of 15.8.

`C#CCN(CCOc1ccc2ccc(=O)oc2c1)Cc1cccc(OC)c1` gave an IC50 [1] of 72.1 µM, an IC50 [2] of 7.01 µM and a Ratio IC50 [3] of 10.3.

With `C#CCN(C)CCCCOc1ccc2ccc(=O)oc2c1` the “inhibition (INH)” value [6] was “Active”, the IC50 [1] was 3.28 µM and the IC50 [2] was 0.027 µM. The Ratio IC50 [3] was 121, the inhibition [4] was 54% and the Papp at 16 h [5] was 8.92 ×10⁻⁶ cm/s. For the same molecule, the Activity [7] was “Non-Toxic”, the Activity [8] was “Non-Toxic” and the Activity [9] was “Non-Toxic”. For the same molecule, the Activity [10] was “Non-Toxic”, the Activity [11] was “Non-Toxic” and the Activity [12] was “Non-Toxic”. The Activity [13] was “Non-Toxic”, the Activity [14] was “Non-Toxic” and the Activity [15] was “Non-Toxic”. For the same molecule, the Activity [16] was “Non-Toxic”.

With `C#CCN(CCOc1ccc2ccc(=O)oc2c1)Cc1ccc(C(C)C)cc1` the IC50 [1] was 70 µM, the IC50 [2] was 6.96 µM and the Ratio IC50 [3] was 10.1.

Work on `C#CCN(CCCOc1ccc2ccc(=O)oc2c1)Cc1cccc(OC)c1` yielded an IC50 [1] of 22.7 µM, an IC50 [2] of 4.59 µM and a Ratio IC50 [3] of 4.94.
